In ChEMBL document CHEMBL3044956, “Nematicidal and antifungal activities of annonaceous acetogenins from Annona squamosa against various plant pathogens” (J Agric Food Chem, 2011):

Legend:
Assay type in all cases: functional
[1] = test system: Colletotrichum coccodes; assay: In vivo antifungal activity against Colletotrichum coccodes infected red pepper seedlings assessed as control of red pepper anthracnose development at 10 ug/ml treated 1 day before spore inoculation measured 3-7 days after inoculation
In short: (§1)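 Potted seedlings sprayed to runoff with material dissolved in MeOH and diluted in 0.025% Tween 20 (5% MeOH); controls got the Tween/MeOH solution alone. Inoculated with spores or mycelial suspension 1 day later. Infected leaf or sheath area rated 3–7 days after inoculation; % control = 100(A−B)/A. Randomized complete block design, three replicates, run in duplicate; Tukey HSD.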

[2] = test system: Colletotrichum coccodes; assay: In vivo antifungal activity against Colletotrichum coccodes infected red pepper seedlings assessed as control of red pepper anthracnose development at 50 ug/ml treated 1 day before spore inoculation measured 3-7 days after inoculation; in short: as §1
[3] = test system: Blumeria hordei; assay: In vivo antifungal activity against Blumeria graminis f. sp. hordei infected barley seedlings assessed as control of barley powdery mildew disease development at 100 ug/ml treated 1 day before spore inoculation measured 3-7 days after inoculation; in short: as §1
[4] = test system: Blumeria hordei; assay: In vivo antifungal activity against Blumeria graminis f. sp. hordei infected barley seedlings assessed as control of barley powdery mildew disease development at 1 ug/ml treated 1 day before spore inoculation measured 3-7 days after inoculation; in short: as §1
[5] = test system: Pyricularia oryzae; assay: In vivo antifungal activity against Magnaporthe oryzae infected rice seedlings assessed as control of rice blast disease development at 50 ug/ml treated 1 day before spore inoculation measured 3-7 days after inoculation; in short: as §1
[6] = test system: Pyricularia oryzae; assay: In vivo antifungal activity against Magnaporthe oryzae infected rice seedlings assessed as control of rice blast disease development at 1 ug/ml treated 1 day before spore inoculation measured 3-7 days after inoculation; in short: as §1
[7] = test system: Bursaphelenchus xylophilus; assay: Nematicidal activity against second juvenile stage (J2) of Bursaphelenchus xylophilus assessed as mortality at >0.33 ug/ml after 2 days by microtiter plate assay method (Beneficial crop Pine)
In short: (§2)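 Pine wood nematodes reared on B. cinerea mycelia on PDA for 7 days at 28 °C. J2s collected in 0.01% Triton X-100 water and tested in microtiter plates. Compounds in DMSO or MeOH, solvent ≤1%; solvent-only controls. Concentrations 0.004–1 μg/mL. Mortality Abbott-corrected; LC50 by probit. Two runs, three replicates each.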

[8] = test system: Bursaphelenchus xylophilus; assay: Nematicidal activity against second juvenile stage (J2) of Bursaphelenchus xylophilus assessed as mortality after 2 days by microtiter plate assay method (Beneficial crop Pine); settings: 48 h; in short: as §2
[9] = test system: Puccinia recondita; assay: In vivo antifungal activity against Puccinia recondita infected wheat seedlings assessed as reduction in wheat leaf rust disease symptoms development at 10 ug/ml treated 1 day before spore inoculation measured 7 days after inoculation; parameters: scale not given: the % may be the effect or the level left; in short: as §1
[10] = test system: Puccinia recondita; assay: In vivo antifungal activity against Puccinia recondita infected wheat seedlings assessed as reduction in wheat leaf rust disease symptoms development at 2 ug/ml treated 1 day before spore inoculation measured 7 days after inoculation; parameters: scale not given: the % may be the effect or the level left; in short: as §1

N#Cc1sc2c(=O)c3ccccc3c(=O)c=2sc1C#N [DITHIANON] showed an Activity [1] of 20% and an Activity [2] of 100%.

Work on CCCCNC(=O)n1c(NC(=O)OC)nc2ccccc21 [BENOMYL] yielded an Activity [3] of 100% and an Activity [4] of 75%.

CN(CC[C@H](N)CC(=O)N[C@H]1CC[C@H](n2ccc(N)nc2=O)O[C@@H]1C(=O)O)C(=N)N [BLASTADIN S] was tested, and the Activity [5] was 100% and the Activity [6] was 65.5%.

CCCCCCCCCC[C@H](O)[C@H]1CC[C@H]([C@H]2CC[C@H]([C@H](O)CCCCCCCCCCCCC3=C[C@H](C)OC3=O)O2)O1 [BULLANIN] gave a mortality [7] of 100% and an LC50 [8] of 0.018 mg/L.

With CCCCCCCCCC[C@@H](O)[C@H]1CC[C@H]([C@H]2CC[C@H]([C@H](O)CCCCCCCCCCC3=C[C@H](C)OC3=O)O2)O1 (relative stereo) [REL-SQUAMOCIN-K] the mortality [7] was 100% and the LC50 [8] was 0.039 mg/L.

CCCCCCCCCC[C@@H](O)[C@H]1CC[C@H]([C@H]2CC[C@H]([C@H](O)CCCCCCCCCCCCC3=C[C@H](C)OC3=O)O2)O1 [ISODESAACETYLUVARICIN] was tested, and the mortality [7] was 100% and the LC50 [8] was 0.024 mg/L.

C[Si](Cn1cncn1)(c1ccc(F)cc1)c1ccc(F)cc1 [FLUSILAZOLE] showed an Activity [9] of 100% and an Activity [10] of 78%.
